In brackets after ≈: the same amount, converted by molar mass.
Columns and labels:
Format in all cases: functional
[1] = tested on: Mycobacterium tuberculosis; test: Antimicrobial activity against drug-susceptible Mycobacterium tuberculosis H37Rv expressing wild type atpE selected after 30 times MIC drug exposure
Method in brief: (§1)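 Each resistant mutant clone (one colony picked per independent fluctuation culture selected on drug agar) is suspended in PBS, sonicated and applied by 96-pin replicator. Nonselective and rifampin control plates are included. Plates are read after 4 weeks; MIC is the lowest concentration with no visible growth.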

[2] = tested on: Mycobacterium tuberculosis; test: Antimicrobial activity against drug-susceptible Mycobacterium tuberculosis H37Rv
[3] = tested on: Mycobacterium tuberculosis; test: Antimicrobial activity against drug-susceptible Mycobacterium tuberculosis isolate 4 expressing wild type atpE and F0 operon selected after 10 times MIC drug exposure; method in brief: as §1
[4] = tested on: Mycobacterium tuberculosis; test: Antimicrobial activity against drug-susceptible Mycobacterium tuberculosis H37Rv expressing wild type atpE selected after 10 times MIC drug exposure; method in brief: as §1
[5] = tested on: Mycobacterium tuberculosis; test: Antimicrobial activity against drug-susceptible Mycobacterium tuberculosis isolate 6 expressing wild type atpE selected after 30 times MIC drug exposure; method in brief: as §1
[6] = tested on: Mycobacterium tuberculosis; test: Antimicrobial activity against drug-susceptible Mycobacterium tuberculosis isolate 4 expressing wild type atpE selected after 10 times MIC drug exposure; method in brief: as §1
[7] = tested on: Mycobacterium tuberculosis; test: Antimicrobial activity against drug-susceptible Mycobacterium tuberculosis isolate 6 expressing wild type atpE selected after 10 times MIC drug exposure; method in brief: as §1
[8] = tested on: Mycobacterium tuberculosis; test: Antimicrobial activity against drug-susceptible Mycobacterium tuberculosis Mycobacterium tuberculosis H37Rv expressing wild type atpE and F0 operon selected after 10 times MIC drug exposure; method in brief: as §1

Compound: COc1nc2ccc(Br)cc2cc1[C@@H](c1ccccc1)[C@@](O)(CCN(C)C)c1cccc2ccccc12 [BEDAQUILINE]
- MIC [1]: 0.24 µg/mL (≈ 0.432 µM)
- MIC [2]: 0.03 µg/mL (≈ 0.054 µM)
- MIC [3]: 0.3 µg/mL (≈ 0.54 µM)
- MIC [4]: 0.48 µg/mL (≈ 0.864 µM)
- MIC [5]: 0.12 µg/mL (≈ 0.216 µM)
- MIC [6]: 0.12 µg/mL (≈ 0.216 µM)
- MIC [7]: 0.24 µg/mL (≈ 0.432 µM)
- MIC [8]: 0.48 µg/mL (≈ 0.864 µM)

— ChEMBL document CHEMBL1255391, “Rates and mechanisms of resistance development in Mycobacterium tuberculosis to a novel diarylquinoline ATP synthase inhibitor” (2010)
